Calls of active or inactive are those of the source. No cut-off for these calls is given here.
Columns and labels:
[1] = tested on: Phytophthora citrophthora; assay: Fungicidal activity against Phytophthora citrophthora CECT 2353 at 0.2 mg/disk after 48 hrs by agar diffusion assay; assay type: functional
How it was run: (§1)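 Fungi were grown 7 days at 28 °C on PDA, then suspended in 0.05% Tween 80 in sterile water to about 10^6 conidia/mL. 1 mL was mixed into 15 mL PDA. After setting, four 0.5 cm paper disks impregnated with test product were added. Controls were solvent-only disks and benomyl disks, dosed per fungus. The read-out was the no-growth inhibition zone (mm), as the mean ± SE of three independent experiments.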

Escherichia coli [2] = assay: Bactericidal activity against Escherichia coli CECT 405 at 0.2 mg/disk after 24 hrs by agar diffusion assay; assay type: functional
How it was run: (§2)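 Each bacterium, kept as 24-h cultures on solid-medium slants, was reactivated in Nutrient Broth for 24 h at 28 or 37 °C depending on species. 1 mL of this suspension was plated and overlaid with 15 mL Plate Count Agar. Once the agar solidified, five paper disks loaded with test product were applied. Plates were incubated 24 h in the dark at 28 or 37 °C by species.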

Geotrichum candidum [3] = assay: Fungicidal activity against Geotrichum candidum CCM 245 at 0.2 mg/disk after 48 hrs by agar diffusion assay; assay type: functional; how it was run: as §1
Trichoderma viride [4] = assay: Fungicidal activity against Trichoderma viride CECT 2423 at 0.2 mg/disk after 48 hrs by agar diffusion assay; assay type: functional; how it was run: as §1
Fusarium culmorum [5] = assay: Fungicidal activity against Fusarium culmorum CCM 172 at 0.2 mg/disk after 48 hrs by agar diffusion assay; assay type: functional; how it was run: as §1
[6] = tested on: Pectobacterium carotovorum; assay: Bactericidal activity against Erwinia carotovora CECT 225 at 0.2 mg/disk after 24 hrs by agar diffusion assay; assay type: functional; how it was run: as §2
Salmonella typhi = assay: Bactericidal activity against Salmonella typhi CECT 409 at 0.2 mg/disk after 24 hrs by agar diffusion assay; assay type: functional, Salmonella enterica subsp. enterica serovar Typhi; conditions: for Activity: Salmonella enterica subsp. enterica serovar Typhi
How it was run: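 Bacteria from 24-h slant cultures reactivated in Nutrient Broth for 24 h at 28 or 37 °C depending on strain. 1 mL of suspension was placed in a plate and overlaid with 15 mL Plate Count Agar. After solidification, five paper disks loaded with compound were applied. Plates were incubated 24 h in the dark at 28 or 37 °C depending on strain.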

Enterococcus faecalis = assay: Bactericidal activity against Enterococcus faecalis CECT 481 at 0.2 mg/disk after 24 hrs by agar diffusion assay; assay type: functional; how it was run: as §2
Aspergillus parasiticus [7] = assay: Fungicidal activity against Aspergillus parasiticus CECT 2681 at 0.2 mg/disk after 48 hrs by agar diffusion assay; assay type: functional; how it was run: as §1
Escherichia coli [8] = assay: Bactericidal activity against Escherichia coli CECT 100 at 0.2 mg/disk after 24 hrs by agar diffusion assay; assay type: functional; how it was run: as §2
Staphylococcus aureus = assay: Bactericidal activity against Staphylococcus aureus CECT 86 at 0.2 mg/disk after 24 hrs by agar diffusion assay; assay type: functional; how it was run: as §2
Bacillus cereus = assay: Bactericidal activity against Bacillus cereus CECT 148 at 0.2 mg/disk after 24 hrs by agar diffusion assay; assay type: functional; how it was run: as §2
Fusarium culmorum [9] = assay: Fungicidal activity against Fusarium culmorum CCM 172 at […] after 48 hrs by agar diffusion assay; assay type: functional, organism-based; conditions: 0.4 mg/disk; how it was run: as §1
Trichoderma viride [10] = assay: Fungicidal activity against Trichoderma viride CECT 2423 at 0.4 mg/disk after 48 hrs by agar diffusion assay; assay type: functional, organism-based; how it was run: as §1
Aspergillus parasiticus [11] = assay: Fungicidal activity against Aspergillus parasiticus CECT 2681 at 0.4 mg/disk after 48 hrs by agar diffusion assay; assay type: functional, organism-based; how it was run: as §1
[12] = tested on: Phytophthora citrophthora; assay: Fungicidal activity against Phytophthora citrophthora CECT 2353 at 0.4 mg/disk after 48 hrs by agar diffusion assay; assay type: functional, organism-based; how it was run: as §1
Geotrichum candidum [13] = assay: Fungicidal activity against Geotrichum candidum CCM 245 at 0.4 mg/disk after 48 hrs by agar diffusion assay; assay type: functional, organism-based; how it was run: as §1

CCNC(=O)Oc1ccc2c(c1)CCN1C(=O)CCC21 (stereo unspecified)
inhibition zone (IZ) [1]: 9.66 mm
inhibition zone (IZ) (Escherichia coli [2]): 6.83 mm
inhibition zone (IZ) (Geotrichum candidum [3]): 0 mm
inhibition zone (IZ) (Trichoderma viride [4]): 0 mm
inhibition zone (IZ) (Fusarium culmorum [5]): 0 mm
inhibition zone (IZ) [6]: 8.83 mm
inhibition zone (IZ) (Salmonella typhi): 7.5 mm
inhibition zone (IZ) (Enterococcus faecalis): 8.5 mm
inhibition zone (IZ) (Aspergillus parasiticus [7]): 0 mm
inhibition zone (IZ) (Escherichia coli [8]): 6.33 mm
inhibition zone (IZ) (Staphylococcus aureus): 0 mm
inhibition zone (IZ) (Bacillus cereus): 6.5 mm

O=C1CCC2c3cc(O)c(Cl)cc3CCN12 (stereo unspecified)
Activity (Escherichia coli [2]): inactive
Activity (Fusarium culmorum [9]): inactive
Activity (Trichoderma viride [10]): inactive
Activity (Aspergillus parasiticus [11]): inactive
Activity [12]: inactive
Activity [6]: inactive
Activity (Salmonella typhi): inactive
Activity (Enterococcus faecalis): inactive
Activity (Escherichia coli [8]): inactive
Activity (Geotrichum candidum [13]): inactive
Activity (Staphylococcus aureus): inactive
Activity (Bacillus cereus): inactive

O=C1CCC2c3ccc(OCc4ccccc4)cc3CCN12 (stereo unspecified)
inhibition zone (IZ) [1]: 11.33 mm
inhibition zone (IZ) (Escherichia coli [2]): 6.33 mm
inhibition zone (IZ) (Geotrichum candidum [3]): 6.16 mm
inhibition zone (IZ) (Trichoderma viride [4]): 6 mm
inhibition zone (IZ) (Fusarium culmorum [5]): 12 mm
inhibition zone (IZ) [6]: 7.26 mm
inhibition zone (IZ) (Salmonella typhi): 6 mm
inhibition zone (IZ) (Enterococcus faecalis): 6.83 mm
inhibition zone (IZ) (Aspergillus parasiticus [7]): 6.83 mm
inhibition zone (IZ) (Escherichia coli [8]): 0 mm
inhibition zone (IZ) (Staphylococcus aureus): 0 mm
inhibition zone (IZ) (Bacillus cereus): 8.66 mm

O=C(COc1ccc2c(c1)CCN1C(=O)CCC21)Nc1ccccc1 (stereo unspecified)
Activity [1]: inactive
inhibition zone (IZ) (Escherichia coli [2]): 7.5 mm
Activity (Geotrichum candidum [3]): inactive
Activity (Trichoderma viride [4]): inactive
Activity (Fusarium culmorum [5]): inactive
inhibition zone (IZ) [6]: 8 mm
inhibition zone (IZ) (Enterococcus faecalis): 7.33 mm
Activity (Aspergillus parasiticus [7]): inactive
inhibition zone (IZ) (Escherichia coli [8]): 0 mm
inhibition zone (IZ) (Staphylococcus aureus): 0 mm
inhibition zone (IZ) (Bacillus cereus): 8.83 mm

CCNC(=O)Oc1cc2c(cc1Cl)CCN1C(=O)CCC21 (stereo unspecified)
Activity (Escherichia coli [2]): inactive
Activity (Fusarium culmorum [9]): inactive
Activity (Trichoderma viride [10]): inactive
Activity (Aspergillus parasiticus [11]): inactive
Activity [12]: inactive
Activity [6]: inactive
Activity (Salmonella typhi): inactive
Activity (Enterococcus faecalis): inactive
Activity (Escherichia coli [8]): inactive
Activity (Geotrichum candidum [13]): inactive
Activity (Staphylococcus aureus): inactive
Activity (Bacillus cereus): inactive

COc1cc2c(cc1Cl)CCN1C(=O)CCC21 (stereo unspecified)
inhibition zone (IZ) [1]: 6.83 mm
inhibition zone (IZ) (Escherichia coli [2]): 6.83 mm
inhibition zone (IZ) (Geotrichum candidum [3]): 6.33 mm
inhibition zone (IZ) (Trichoderma viride [4]): 0 mm
inhibition zone (IZ) (Fusarium culmorum [5]): 7.5 mm
inhibition zone (IZ) [6]: 10.33 mm
inhibition zone (IZ) (Enterococcus faecalis): 6.83 mm
inhibition zone (IZ) (Aspergillus parasiticus [7]): 7.5 mm
inhibition zone (IZ) (Escherichia coli [8]): 6.16 mm
inhibition zone (IZ) (Staphylococcus aureus): 7.83 mm
inhibition zone (IZ) (Bacillus cereus): 7.33 mm

CN(C)[C@@H]1C(O)=C(C(N)=O)C(=O)[C@@]2(O)C(O)=C3C(=O)c4c(O)cccc4[C@@](C)(O)[C@H]3C[C@@H]12 [TETRACYCLINE]
inhibition zone (IZ) (Escherichia coli [2]): 25.66 mm
inhibition zone (IZ) [6]: 13.33 mm
inhibition zone (IZ) (Enterococcus faecalis): 26 mm
inhibition zone (IZ) (Escherichia coli [8]): 25.66 mm
inhibition zone (IZ) (Staphylococcus aureus): 27 mm
inhibition zone (IZ) (Bacillus cereus): 24.33 mm

From ChEMBL document CHEMBL2157981, “Synthesis of new antimicrobial pyrrolo[2,1-a]isoquinolin-3-ones” (2012)
